# Structures can show the parent of a compound that is named as a salt.
# How the values were obtained:
# Human alphaherpesvirus 2 = test: Antiviral activity against HSV2 infected in mink lung cells assessed as reduction in viral titer at 1 ug/ml; assay type: functional; set-up: scale not given: the % may be the effect or the level left
# [1] = Cytotoxicity against human KB cells; assay type: cell-based; settings: read-out: MIC
# [2] = Cytotoxicity against human LoVo cells; assay type: cell-based; settings: read-out: MIC
# Bacillus anthracis = test: Antibacterial activity against Bacillus anthracis deltaANR after 14 hrs by microplate alamar blue assay; assay type: functional
# [3] = system: Mycobacterium tuberculosis; test: Antitubercular activity against Mycobacterium tuberculosis H37Rv after 16 to 24 hrs by microplate alamar blue assay; assay type: functional
# Method in brief: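 H37Rv (ATCC 27294) in Middlebrook 7H12; twofold dilutions from 12.8 mM DMSO stocks, final 128 to 0.5 μM; 1 × 10^5 cfu/mL inoculum, aerobic 37 °C. Day 7: Tween 80 plus Alamar Blue added, then 16–24 h more. Fluorescence ex 530/em 590 nm; MIC is lowest concentration giving ≥90% reduction versus bacteria-only controls; rifampin, isoniazid positive controls.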
SMILES,Activity (Human alphaherpesvirus 2),MCC [1],MCC [2],MIC (Bacillus anthracis),MIC [3]
COc1c(C#N)c2c3ccccc3[nH]c2c2c1c1ccccc1n2C,95%,5 µg/mL,5 µg/mL,> 200 µM,> 128 µM
COc1c(C#N)c2c3ccccc3[nH]c2c2c1c1ccccc1n2Cc1ccccc1,–,–,–,> 200 µM,44.1 µM
Cn1c2ccccc2c2c(O)c(C#N)c3c4ccccc4[nH]c3c21,–,–,–,6.3 µM,56.6 µM
COc1c(C#N)c2c3ccccc3n(C)c2c2c1c1ccccc1n2C,–,–,–,> 200 µM,> 128 µM
N#Cc1c(O)c2c3ccccc3n(Cc3ccccc3)c2c2[nH]c3ccccc3c12,–,–,–,1.6 µM,60.6 µM
CN[C@@H]1C[C@H]2O[C@@](C)([C@@H]1OC)n1c3ccccc3c3c4c(c5c6ccccc6n2c5c31)C(=O)NC4 [STAUROSPORINE],–,–,–,128 µM,14.7 µM
CO[C@H]1/C=C/O[C@@]2(C)Oc3c(C)c(O)c4c(O)c(c(/C=N/N5CCN(C)CC5)c(O)c4c3C2=O)NC(=O)/C(C)=C\C=C\[C@H](C)[C@H](O)[C@@H](C)[C@@H](O)[C@@H](C)[C@H](OC(C)=O)[C@@H]1C [RIFAMPIN],–,–,–,–,0.1 µM
COc1c(C#N)c2c3ccccc3[nH]c2c2[nH]c3ccccc3c12,–,–,–,6.3 µM,> 128 µM
COc1c(C#N)c2c3ccccc3n(C)c2c2[nH]c3ccccc3c12,–,–,–,> 200 µM,> 128 µM
N#Cc1c(O)c2c3ccccc3[nH]c2c2[nH]c3ccccc3c12,–,–,–,1.6 µM,15 µM
COc1c(C(N)=O)c2c3ccccc3[nH]c2c2c1c1ccccc1n2C,–,–,–,–,> 128 µM
NNC(=O)c1ccncc1 [ISONIAZID],–,–,–,–,0.6 µM
O=C(O)c1cn(C2CC2)c2cc(N3CCNCC3)c(F)cc2c1=O [CIPROFLOXACIN HYDROCHLORIDE],–,–,–,0.1 µM,–

# From ChEMBL document CHEMBL1152638, “Natural product leads for drug discovery: isolation, synthesis and biological evaluation of 6-cyano-5-methoxyindolo[2,3-a]carbazole based ligands as antibacterial agents” (Bioorg Med Chem, 2009)
